Screening results as filed in PubChem.
Sampled rows, rich in hits. Any-hit rate of the full collection: about 2.8%.
NPY-Y1 antag – blocks the human neuropeptide Y Y1 receptor; 1% of 200,000 active; HEK293-CNG Y1 cells, membrane potential fluorescence; NPY at EC95, then isoproterenol; P25929; AID 1040; inhibition, % at 3.6 µM;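 active = inhibition above the campaign mean inhibition of all tested compounds plus 3 SD, cut at about 20% in these data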;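 also: 0% = DMSO wells given NPY plus isoproterenol and 100% = isoproterenol alone without NPY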
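Test system – HEK293 Y1/CNG channel cell line · Also added – NPY agonist 25 nM, then isoproterenol 1 µM plus Ro 20-1724 25 µM · Compound dosing – one concentration, 3.6 µM, in 0.4% DMSO · Schedule – compound incubation 1 h at room temperature, readout 45 min post-stimulation · Technique – fluorescence, membrane potential probe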
EP2 antag – EP2 receptor (human) inhibition | P43116 | C6 glioma cells expressing human EP2, cAMP TR-FRET; cells stimulated with saturating PGE2 | inhibition, % at 25 µM | 0.52% of 260,000 active | AID 1422;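 active = percent inhibition above 40 after rounding to a whole number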;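 also: rat C6 glioma host cells with rolipram phosphodiesterase inhibitor present; the protocol text gives 20 µM as final concentration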
NPY-Y1 PAM-ag – potentiates or activates human NPY-Y1 receptor; P25929; NPY-Y1 expressing cells, potentiator/agonist activation; activation, % at 3.6 µM; 0.37% of 220,000 active; AID 1304; in the data active = activation above about 33%, passing the limit was not always enough;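 also: cells stimulated with NPY at EC10 then isoproterenol at EC100; 0% = low agonist plus stimulus and 100% = saturating agonist plus stimulus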
NPY-Y2 antag – antagonists of human neuropeptide Y receptor Y2; P49146; NPY-Y2 expressing cells, antagonist mode; inhibition, % at 2.7 µM; 0.99% of 140,000 active; AID 793; in the data active = inhibition above about 17%;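 also: 0% = vehicle with agonist challenge and 100% = reference antagonist with challenge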
Target sequence (P49146 whole entry, looked up): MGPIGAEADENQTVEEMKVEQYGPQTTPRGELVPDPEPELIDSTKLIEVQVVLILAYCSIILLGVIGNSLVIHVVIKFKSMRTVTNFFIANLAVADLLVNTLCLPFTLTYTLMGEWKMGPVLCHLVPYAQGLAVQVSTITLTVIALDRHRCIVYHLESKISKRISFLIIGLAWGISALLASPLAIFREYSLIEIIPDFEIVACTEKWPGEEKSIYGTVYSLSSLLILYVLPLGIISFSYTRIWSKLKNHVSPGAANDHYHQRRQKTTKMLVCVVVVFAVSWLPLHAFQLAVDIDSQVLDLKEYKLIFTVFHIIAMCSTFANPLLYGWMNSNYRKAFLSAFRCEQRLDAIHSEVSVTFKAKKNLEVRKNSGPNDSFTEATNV
NPY2 pot ag – potentiates or activates human NPY-Y2 receptor; cells expressing NPY-Y2, potentiator/agonist read-out; P49146; activation, % at 3.6 µM; 0.45% of 220,000 active; in the data active = activation above about 27%;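 also: cells stimulated with NPY near EC25 plus isoproterenol at EC100; 0% = vehicle plus submaximal agonist and 100% = vehicle plus saturating agonist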
EP2 mod – modulates human prostaglandin E2 receptor EP2 signaling; P43116; EP2-expressing cells, cAMP HTRF FRET, PGE2 co-stimulation; induction, % at 25 µM; 0.83% of 260,000 active; AID 940;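 active = compounds whose cAMP rise, as percent of the full-agonist control response, exceeds 60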;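 also: rat C6 glioma line stably carrying human EP2 under a CMV promoter; the protocol text gives 20 µM as final concentration; 100% = response of wells given 1 µM PGE2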
Active calls of the source: *; nt = no result given; ! = not active in a repeat.

SMILES | NPY-Y1 antag | EP2 antag | NPY-Y1 PAM-ag | NPY-Y2 antag | NPY2 pot ag | EP2 mod
Cc1ccc(-c2cn3c(-c4ccccn4)c(-c4ccccn4)nnc3n2)cc1C | nt | 5 | nt | nt | nt | -59
CCOc1cc(NC(=O)c2ccco2)c(OCC)cc1NC(=O)CCC(=O)N1CCCC1 | nt | 5 | nt | nt | nt | -20
COc1ccc(S(=O)(=O)N2CCCN(CC(=O)Nc3ccc(OC)c(Cl)c3)CC2)cc1 | 38* | nt | -46 | 18* | -21 | -12
CCN1/C(=C/c2ccc3cccc(C)c3[n+]2CC)Sc2ccccc21 | 9 | 63*! | -44 | 8 | 15 | -69
c1ccc2c(c1)C(=Nc1ccc(N=C3c4ccccc4-c4ccccc43)cc1)c1ccccc1-2 | nt | 45* | nt | nt | nt | -8
C(=N\n1c2ccccc2c2ccccc21)/c1ccccc1 | -2 | 3 | -9 | 7 | 11 | 43
CCOC(=O)C1(CC2CCCCO2)CCN(S(=O)(=O)c2cc(C)cs2)CC1 (configuration not stated) | 4 | 8 | -2 | nt | -12 | 20
CCCOc1cc(C)nc(-c2ccccc2O)n1 | 6 | 8 | 3 | 2 | -14 | 17
Cc1ccc(C)c(N(CC(=O)NC2CCCC2)C(=O)c2oc(C(C)(C)C)cc2C)c1 | 27* | 7 | -3 | 20* | 0 | 43
COc1ccccc1CN1Cc2cc3cccc(C)c3nc2OCC1=O | nt | nt | nt | nt | nt | -31
COc1cc2cc(CN(CCO)C(=S)Nc3ccc(F)cc3)c(=O)[nH]c2cc1OC | nt | 8 | nt | nt | nt | -31
CCC(=O)N1CCN(c2ccccc2NC(=O)COc2cc(C)ccc2C(C)C)CC1 | 31* | 5 | -42 | 22* | -11 | -26
CCCSc1nc2c(c(=O)[nH]c(=O)n2C)n1Cc1cccc(C)c1 | nt | 9 | nt | nt | nt | 70*
CS(=O)(=O)N(CC(=O)NCCSCc1cccc(Cl)c1)c1ccc2c(c1)OCO2 | 0 | 10 | 1 | 2 | 6 | -6
CS(=O)(=O)N1CCc2cc(C(=O)Nc3ccc(Cl)c(Cl)c3)ccc21 | nt | 28 | nt | nt | nt | -104
COc1cccc(NC(=O)CSc2nnnn2-c2ccc(NC(C)=O)cc2)c1 | nt | 12 | nt | nt | nt | -77
O=[N+]([O-])c1ccc2c(N=Nc3ccc4ccccc4c3O)c(O)cc(S(=O)(=O)O)c2c1 | nt | 51* | nt | nt | nt | -39
COc1ccc(CC(=O)N2CCCCC2c2nc3ccccc3[nH]2)cc1OC (configuration not stated) | nt | nt | nt | nt | nt | -14
COc1ccc(NC(=S)Nc2cnc3ccccc3c2)c(OC)c1 | -2 | 44* | -1 | nt | 5 | -64
CCNC(=S)N/N=C/c1ccc(F)cc1 | 3 | 6 | -13 | nt | 1 | -6
COc1cc2c(cc1OC)-c1cc(NC3CCCCC3)nc(=O)n1CC2 | 33* | 13 | -45 | 12 | -2 | 13
CCOC(=O)c1c(C)[nH]c(C(=O)C(C)Sc2ccc(Cl)cc2)c1C (configuration not stated) | 84* | 30 | -32 | 34* | -26 | -43
CS(=O)CCNC(=O)CN1N=C(c2ccccc2)Cn2c(cc3ccccc32)C1=O (configuration not stated) | nt | 7 | nt | nt | nt | -28
COc1cccc(-c2cc(C(=O)Nc3ccc4c(c3)OCCO4)c3ccccc3n2)c1 | 3 | nt | -11 | 4 | -5 | 15
O=C(C1CCC(=O)N1Cc1ccccc1Cl)N1CCN(c2cccc(Cl)c2)CC1 (configuration not stated) | -7 | 69* | 6 | 8 | -1 | nt
SMILES | NPY-Y1 antag | EP2 antag | NPY-Y1 PAM-ag | NPY-Y2 antag | NPY2 pot ag | EP2 mod
Cc1nn(-c2ccc(S(=O)(=O)O)cc2)c(O)c1N=Nc1ccc(-c2ccc(N=Nc3ccc4c(S(=O)(=O)O)cc(S(=O)(=O)O)c(N)c4c3O)c(O)c2)cc1O.[Cu].[Cu] | nt | 54* | nt | nt | nt | 21
Fc1ccc(-c2cc3nc4c(c(N5CCOCC5)n3n2)CCCC4)cc1 | 6 | 8 | -43 | 5 | -11 | 74*!
CCc1ccccc1NC(=O)CSc1nnc(-c2ccco2)n1Cc1ccco1 | nt | 12 | nt | nt | nt | 18
Cc1ccc(-c2nc(C#N)c(NCc3cccc4c3OCO4)o2)cc1 | 28* | 9 | -20 | 22* | -31 | -33
CCOC(=O)c1c(C2CC2)csc1NC(=O)COC(=O)c1ccc[n+]([O-])c1 | 2 | 3 | -36 | 7 | -11 | 15
COC(=O)c1ccc(-n2c(C)ccc2-c2ccccc2)cc1 | 11 | 10 | 1 | 7 | -14 | 60
CCC(=O)Nc1nonc1-c1nc2ccccc2n1Cc1ccc(F)cc1 | nt | 20 | nt | nt | nt | 22
Fc1c(F)c(C(F)(F)F)c(F)c(F)c1N/N=C\c1cccs1 | -5 | 124* | 14 | -1 | 9 | -47
